Assays:
L1210 [1] = assay: In vivo antitumor activity against the L1210 leukemia cell line in mouse species B6D2F1 after peroral administration (inoculum cells-10E5,iv) at the dose of 200 mg/kg on 7th day; format: functional; details: route oral
How it was run: (§1)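 B6D2F1 mice were inoculated with 10^5 L1210 leukemia cells, ip or iv as the line states. Compound was given orally as a suspension in 1% (carboxymethyl)cellulose in water, dosed on day 1 or 3, over 28–39 days. T/C% = mean death day of treated/mean death day of controls. Survivors to the end were counted in groups of 7–8.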

L1210 [2] = assay: In vivo antitumor activity against the L1210 leukemia cell line in mouse species B6D2F1 after peroral administration (inoculum cells-10E5,iv) at the dose of 100 mg/kg; format: functional; details: route oral
L1210 [3] = assay: In vivo antitumor activity against the L1210 leukemia cell line in mouse species B6D2F1 after peroral administration (inoculum cells-10E5,iv) at the dose of 100 mg/kg on 7th day; format: functional; details: route oral; how it was run: as §1
L1210 [4] = assay: In vivo antitumor activity against the L1210 leukemia cell line in mouse species B6D2F1 after peroral administration (inoculum cells-10E5,iv) at the dose of 200 mg/kg; format: functional; details: route oral
L1210 [5] = assay: In vivo antitumor activity against the L1210 leukemia cell line in mouse species B6D2F1 after peroral administration (inoculum cells-10E5,ip) at the dose of 80 mg/kg on 10th day; format: functional; details: route oral; how it was run: as §1
TLX-5 [6] = assay: In vivo antitumor activity against the TLX5 lymphoma cell line in mouse species CBA/CA after intraperitoneal administration (inoculum cells-2x10E5,sc) at the dose of 160 mg/kg on 5th day; format: functional
TLX-5 [7] = assay: In vivo antitumor activity against the TLX5 lymphoma cell line in mouse species CBA/CA after intraperitoneal administration (inoculum cells-2x10E5,sc) at the dose of 20 mg/kg on 5th day; format: functional
L1210 [8] = assay: In vivo antitumor activity against the L1210 leukemia cell line in mouse species B6D2F1 after peroral administration (inoculum cells-10E5,ip) at the dose of 10 mg/kg on 10th day; format: functional; details: route oral; how it was run: as §1
TLX-5 [9] = assay: In vivo antitumor activity against the TLX5 lymphoma cell line in mouse species CBA/CA after intraperitoneal administration (inoculum cells-2x10E5,sc) at the dose of 320 mg/kg; format: functional
How it was run: (§2)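 CBA/CA mice were inoculated with 2 × 10^5 TLX5 lymphoma cells. Drug given intraperitoneally in 10% Me2SO in arachis oil, 5 mice per dose, and the experiment lasted 60 days. Survivors at 60 days were recorded. T/C % = mean death day of treated animals / mean death day of control animals.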

TLX-5 [10] = assay: In vivo antitumor activity against the TLX5 lymphoma cell line in mouse species CBA/CA after intraperitoneal administration (inoculum cells-2x10E5,sc) at the dose of 80 mg/kg; format: functional; how it was run: as §2
TLX-5 [11] = assay: In vivo antitumor activity against the TLX5 lymphoma cell line in mouse species CBA/CA after intraperitoneal administration (inoculum cells-2x10E5,sc) at the dose of 160 mg/kg; format: functional; how it was run: as §2
TLX-5 [12] = assay: In vivo antitumor activity against the TLX5 lymphoma cell line in mouse species CBA/CA after intraperitoneal administration (inoculum cells-2x10E5,sc) at the dose of 40 mg/kg on 5th day; format: functional
TLX-5 [13] = assay: In vivo antitumor activity against the TLX5 lymphoma cell line in mouse species CBA/CA after intraperitoneal administration (inoculum cells-2x10E5,sc) at the dose of 40 mg/kg; format: functional; how it was run: as §2
TLX-5 [14] = assay: In vivo antitumor activity against the TLX5 lymphoma cell line in mouse species CBA/CA after intraperitoneal administration (inoculum cells-2x10E5,sc) at the dose of 320 mg/kg on 5th day; format: functional
TLX-5 [15] = assay: In vivo antitumor activity against the TLX5 lymphoma cell line in mouse species CBA/CA after intraperitoneal administration (inoculum cells-2x10E5,sc) at the dose of 20 mg/kg; format: functional; how it was run: as §2
TLX-5 [16] = assay: In vivo antitumor activity against the TLX5 lymphoma cell line in mouse species CBA/CA after intraperitoneal administration (inoculum cells-2x10E5,sc) at the dose of 80 mg/kg on 5th day; format: functional
TLX-5 [17] = assay: In vivo antitumor activity against the TLX5 lymphoma cell line in mouse species CBA/CA after intraperitoneal administration (inoculum cells-2x10E5,sc) at the dose of 10 mg/kg; format: functional
TLX-5 [18] = assay: In vivo antitumor activity against the TLX5 lymphoma cell line in mouse species CBA/CA after intraperitoneal administration (inoculum cells-2x10E5,sc) at the dose of 10 mg/kg on 5th day; format: functional
TLX-5 [19] = assay: In vivo antitumor activity against the TLX5 lymphoma cell line in mouse species CBA/CA after intraperitoneal administration (inoculum cells-2x10E5,sc) at the dose of 320 mg/kg on 3rd day
L1210 [20] = assay: In vivo antitumor activity against the L1210 leukemia cell line in mouse species B6D2F1 after peroral administration (inoculum cells-10E5,iv) at the dose of 50 mg/kg on 7th day; format: functional; details: route oral; how it was run: as §1
L1210 [21] = assay: In vivo antitumor activity against the L1210 leukemia cell line in mouse species B6D2F1 after peroral administration (inoculum cells-10E5,iv) at the dose of 50 mg/kg; format: functional; details: route oral

Structure (SMILES) | Survivors (TLX-5 [6]) | Survivors (TLX-5 [7]) | T/C (TLX-5 [10]) [%] | T/C (TLX-5 [11]) [%] | Survivors (TLX-5 [12]) | T/C (TLX-5 [13]) [%] | T/C (TLX-5 [15]) [%] | Survivors (TLX-5 [16]) | other results
O=C(NO)c1ncn2c(=O)n(CCCl)nnc12 |  |  |  |  |  |  |  |  | Survivors (L1210 [1]): 0; T/C (L1210 [2]): 187%; Survivors (L1210 [3]): 0; T/C (L1210 [4]): 218%
CN(C)C(=O)c1ncn2c(=O)n(CCCl)nnc12 | 0 | 0 |  |  |  |  |  |  | Survivors (L1210 [5]): 0; Survivors (L1210 [8]): 0
COC(=O)c1ncn2c(=O)n(CCCl)nnc12 | 0 | 0 | 110 | 123 | 0 | 110 | 106 | 0 | T/C (TLX-5 [9]): 140%; Survivors (TLX-5 [14]): 0
[N-]=[N+]=NC(=O)c1ncn2c(=O)n(CCCl)nnc12 | 0 | 0 | 106 |  | 0 | 96 | 97 | 0 | T/C (TLX-5 [17]): 101%; Survivors (TLX-5 [18]): 0
CCSC(=O)c1ncn2c(=O)n(CCCl)nnc12 | 0 | 0 | 108 | 119 | 0 | 104 | 106 | 0 | T/C (TLX-5 [9]): 125%; Survivors (TLX-5 [19]): 0
O=C(N[N+](=O)[O-])c1ncn2c(=O)n(CCCl)nnc12 | 2 | 0 | 118 | >354 | 0 | 101 | 109 | 0 | Survivors (TLX-5 [14]): 0
O=C(NOCc1ccccc1)c1ncn2c(=O)n(CCCl)nnc12 |  |  |  |  |  |  |  |  | Survivors (L1210 [1]): 0; T/C (L1210 [2]): 98%; Survivors (L1210 [3]): 0; Survivors (L1210 [20]): 0; T/C (L1210 [4]): 98%; T/C (L1210 [21]): 98%

Reference: ChEMBL document CHEMBL1125112, “Antitumor imidazotetrazines. 20. Preparation of the 8-acid derivative of mitozolomide and its utility in the preparation of active antitumor agents” (1990)
